According to ChEMBL document CHEMBL3526134, “Molecular mechanism of altered ezetimibe disposition in nonalcoholic steatohepatitis” (Drug Metab Dispos, 2012):
The source made the active and inactive calls. The rule behind the calls is not given here.

Key:
[1] = Drug level in methionine and choline deficient fed Sprague-Dawley rat urine treated with ezetimibe at 10 mg/kg, iv after 120 mins by LC-MS/MS method; type: ADME, organism-based; parameters: dose 10 mg/kg, route intravenous; settings: in vivo, 2 h
Method in brief: (§1)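 After 8 weeks MCD diet, male SD rats under urethane received EZE 10 mg/kg i.v. through femoral vein cannula (ethanol/propylene glycol/PEG 400/water vehicle; n=3-5). Terminal urine taken by bladder puncture at 120 min; EZE and β-glucuronidase-hydrolysed total EZE measured by LC-MS/MS; glucuronide by difference.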

[2] = Drug level in methionine and choline deficient fed Sprague-Dawley rat bile treated with ezetimibe at 10 mg/kg, iv after 30 to 90 mins by LC-MS/MS method; type: ADME, organism-based; parameters: dose 10 mg/kg, route intravenous; settings: in vivo
Method in brief: (§2)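 Male SD rats (200-250 g) on MCD diet 8 weeks, urethane-anesthetized (1.2 g/kg i.p.), femoral vein/artery and bile duct cannulated, core temperature maintained. EZE 10 mg/kg i.v. via femoral vein in 10% ethanol/40% propylene glycol/30% PEG 400/20% water (n=3-5). Bile collected at 15-min intervals over 120 min; total EZE after β-glucuronidase (50°C, 60 min) and EZE by LC-MS/MS; glucuronide = total minus parent.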

[3] = Drug level in methionine and choline deficient fed Sprague-Dawley rat urine at 10 mg/kg, iv after 120 mins by LC-MS/MS method; type: ADME, organism-based; parameters: dose 10 mg/kg, route intravenous; settings: in vivo, 2 h; method in brief: as §1
[4] = Drug metabolism in methionine and choline deficient fed Sprague-Dawley rat urine assessed as ezetimibe glucuronide formation at 10 mg/kg, iv after 120 mins by LC-MS/MS method; type: ADME, organism-based; parameters: dose 10 mg/kg, route intravenous; settings: in vivo, 2 h; method in brief: as §1
Rattus norvegicus [5] = assay: Effect on total bile acid levels in Sprague-Dawley rat nonalcoholic steatohepatitis model at 10 mg/kg, po after 120 mins by spectrophotometry; type: functional, organism-based; parameters: dose 10 mg/kg
Rattus norvegicus [6] = assay: Effect on total bile acid levels in Sprague-Dawley rat nonalcoholic steatohepatitis model at 10 mg/kg, iv after 120 mins by spectrophotometry; type: functional, organism-based; parameters: dose 10 mg/kg
Plasma [7] = assay: Drug level in methionine and choline deficient fed Sprague-Dawley rat plasma at 10 mg/kg, po after 40 mins by LC-MS/MS method; type: ADME, organism-based; parameters: dose 10 mg/kg, route oral; settings: in vivo
Method in brief: (§3)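 Cannulated, urethane-anesthetized male SD rats after 8 weeks MCD diet given EZE 10 mg/kg orally in 0.25% carboxymethylcellulose (n=3-5). Plasma collected from 2 to 120 min post-dose; total EZE (after β-glucuronidase, 50°C 60 min) and parent EZE quantified by LC-MS/MS; glucuronide = total minus parent. Mean ± SEM.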

Plasma [8] = assay: Drug metabolism in methionine and choline deficient fed Sprague-Dawley rat plasma assessed as ezetimibe glucuronide formation at 10 mg/kg, po after 40 mins by LC-MS/MS method; type: ADME, organism-based; parameters: dose 10 mg/kg, route oral; settings: in vivo; method in brief: as §3
Plasma [9] = assay: Drug level in methionine and choline deficient fed Sprague-Dawley rat plasma at 10 mg/kg, po after 120 mins by LC-MS/MS method; type: ADME, organism-based; parameters: dose 10 mg/kg, route oral; settings: in vivo, 2 h; method in brief: as §3
Plasma [10] = assay: Drug metabolism in methionine and choline deficient fed Sprague-Dawley rat plasma assessed as ezetimibe glucuronide formation at 10 mg/kg, po after 120 mins by LC-MS/MS method; type: ADME, organism-based; parameters: dose 10 mg/kg, route oral; settings: in vivo, 2 h; method in brief: as §3
Plasma [11] = assay: Drug level in methionine and choline deficient fed Sprague-Dawley rat plasma at 10 mg/kg, iv after 40 mins by LC-MS/MS method; type: ADME, organism-based; parameters: dose 10 mg/kg, route intravenous; settings: in vivo
Method in brief: (§4)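 MCD-diet (8 weeks) male SD rats under urethane, femoral artery/vein and bile duct cannulated; EZE 10 mg/kg i.v. bolus via femoral vein in ethanol/propylene glycol/PEG 400/water vehicle (n=3-5). Arterial plasma sampled from 2 to 120 min; 25 µL plasma analysed by LC-MS/MS with and without β-glucuronidase pre-hydrolysis; glucuronide calculated by difference. Mean ± SEM.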

Plasma [12] = assay: Drug metabolism in methionine and choline deficient fed Sprague-Dawley rat plasma assessed as ezetimibe glucuronide formation at 10 mg/kg, iv after 40 mins by LC-MS/MS method; type: ADME, organism-based; parameters: dose 10 mg/kg, route intravenous; settings: in vivo; method in brief: as §4
Plasma [13] = assay: Drug level in methionine and choline deficient fed Sprague-Dawley rat plasma at 10 mg/kg, iv after 120 mins by LC-MS/MS method; type: ADME, organism-based; parameters: dose 10 mg/kg, route intravenous; settings: in vivo, 2 h; method in brief: as §4
Plasma [14] = assay: Drug metabolism in methionine and choline deficient fed Sprague-Dawley rat plasma assessed as ezetimibe glucuronide formation at 10 mg/kg, iv after 120 mins by LC-MS/MS method; type: ADME, organism-based; parameters: dose 10 mg/kg, route intravenous; settings: in vivo, 2 h; method in brief: as §4
[15] = Drug level in methionine and choline deficient fed Sprague-Dawley rat bile at 10 mg/kg, po after 120 mins by LC-MS/MS method; type: ADME, organism-based; parameters: dose 10 mg/kg, route oral; settings: in vivo, 2 h
Method in brief: (§5)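 Male SD rats (200-250 g) fed MCD diet 8 weeks, urethane-anesthetized with femoral and bile duct cannulae. EZE 10 mg/kg by oral gavage in 0.25% carboxymethylcellulose (n=3-5). Bile taken at 15-min intervals to 120 min; samples ±β-glucuronidase hydrolysis (50°C, 60 min), hydroxychalcone internal standard, LC-MS/MS on C18 gradient; glucuronide derived as total minus unconjugated EZE.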

[16] = Drug metabolism in methionine and choline deficient fed Sprague-Dawley rat bile assessed as ezetimibe glucuronide formation at 10 mg/kg, po after 120 mins by LC-MS/MS method; type: ADME, organism-based; parameters: dose 10 mg/kg, route oral; settings: in vivo, 2 h; method in brief: as §5
[17] = Drug level in methionine and choline deficient fed Sprague-Dawley rat bile at 10 mg/kg, iv after 30 to 90 mins by LC-MS/MS method; type: ADME, organism-based; parameters: dose 10 mg/kg, route intravenous; settings: in vivo; method in brief: as §2
[18] = Drug metabolism in methionine and choline deficient fed Sprague-Dawley rat bile assessed as ezetimibe glucuronide formation at 10 mg/kg, iv after 30 to 90 mins by LC-MS/MS method; type: ADME, organism-based; parameters: dose 10 mg/kg, route intravenous; settings: in vivo; method in brief: as §2
[19] = Drug level in methionine and choline deficient fed Sprague-Dawley rat urine at 10 mg/kg, po after 120 mins by LC-MS/MS method; type: ADME, organism-based; parameters: dose 10 mg/kg, route oral; settings: in vivo, 2 h
Method in brief: (§6)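 MCD-fed (8 weeks) male SD rats, urethane-anesthetized and cannulated, dosed EZE 10 mg/kg by gavage in 0.25% carboxymethylcellulose (n=3-5). Urine collected by bladder puncture 120 min post-dose; parent and total EZE (after β-glucuronidase, 50°C, 60 min) by LC-MS/MS, glucuronide calculated as their difference.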

[20] = Drug metabolism in methionine and choline deficient fed Sprague-Dawley rat urine assessed as ezetimibe glucuronide formation at 10 mg/kg, po after 120 mins by LC-MS/MS method; type: ADME, organism-based; parameters: dose 10 mg/kg, route oral; settings: in vivo, 2 h; method in brief: as §6

Drug metabolism [1]	Drug metabolism [2]	Drug uptake [3]	Drug metabolism [4]	Drug uptake (Plasma [7])	Drug metabolism (Plasma [8])	Drug uptake (Plasma [9])	Drug metabolism (Plasma [10])	Drug uptake (Plasma [11])	Drug metabolism (Plasma [12])	Drug uptake (Plasma [13])	Drug metabolism (Plasma [14])	Drug uptake [15]	Drug metabolism [16]	Drug uptake [17]	Drug metabolism [18]	Drug uptake [19]	Drug metabolism [20]	SMILES	Activity (Rattus norvegicus [5])	Activity (Rattus norvegicus [6])
metabolite_detected	metabolite_not_detected	–	–	–	–	–	–	–	–	–	–	–	–	–	–	–	–	O=C(O)[C@H]1O[C@@H](Oc2ccc([C@@H]3[C@@H](CC[C@H](O)c4ccc(F)cc4)C(=O)N3c3ccc(F)cc3)cc2)[C@H](O)[C@@H](O)[C@@H]1O	–	–
–	–	Active	metabolite_detected	Active	metabolite_detected	Active	metabolite_detected	Active	metabolite_detected	Active	metabolite_detected	Active	metabolite_detected	Not Active	metabolite_not_detected	Active	metabolite_detected	O=C1[C@H](CC[C@H](O)c2ccc(F)cc2)[C@@H](c2ccc(O)cc2)N1c1ccc(F)cc1 [EZETIMIBE]	inactive	inactive
